Results reported in ChEMBL document CHEMBL1121682, “Cerebrovasodilatation through selective inhibition of the enzyme carbonic anhydrase. 3. 5-(Arylthio)-, 5-(arylsulfinyl)-, and 5-(arylsulfonyl)thiophene-2-sulfonamides” (J Med Chem, 1981).
Activity calls are given as the source filed them. The rule behind the calls is not given here.

What was measured:
Mus musculus [1] = assay: Effective dose of perorally administered, that gives protection against max electroshock in mice; type: functional; details: po
In short: (§1)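 Male mice of 18–28 g, with weights within ±2 g of the assay mean, in groups of ten. Vehicle controls were included. Corneal electrodes delivered 200 ms at 20 mA (mean weight ≤20 g) or 25 mA, the current giving maximal tonic extensor convulsion in untreated mice.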

[2] = Anticonvulsant potency ratio expressed as ratio ED50 of UK-12130 to that of compound during separate electroshock experiments; type: functional
[3] = Dissociation constant in water; type: physicochemical
[4] = Concentration producing 50% inhibition of carbonic anhydrase taken from mouse erythrocytes
In short: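 Colorimetric assay, modified from Philpot and Philpot, run in an ice bath with about 2 enzyme units. Inhibitor was preincubated with enzyme for 5 min before substrate was added. Activity was expressed as EU = (T0 − T)/T from the uncatalyzed and catalyzed reaction times in seconds. The 50% inhibitory concentration was read graphically.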

Mus musculus [5] = assay: Effective dose of perorally administered compound that gives protection against max electroshock in mice; inactive; type: functional, organism-based
In short: as §1, with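 “ten. Compound was ball-milled in 0.1% (v/v) Tween-80 in saline and given by gavage at 2.5, 6.25 and 16 mg/kg, 2 h before shock.” for “ten.”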

[6] = Dissociation constant in 30% aqueous methanol; type: physicochemical

Compound | ED50 (Mus musculus [1]) | Ratio [2] | other results
NS(=O)(=O)c1ccc(Sc2cccc(F)c2)s1 | > 6 mg/kg | < 1.3 | –
CC(=O)Nc1ccc(S(=O)(=O)c2cc(Cl)c(S(N)(=O)=O)s2)cc1 | > 6 mg/kg | < 1.3 | –
NC(=O)c1ccc(S(=O)(=O)c2ccc(S(N)(=O)=O)s2)cc1 | 4 mg/kg | 2 | –
Cc1ccc([S+]([O-])c2ccc(S(N)(=O)=O)s2)cc1 (centres undefined) | > 6 mg/kg | < 1.3 | –
CC(=O)c1cccc(S(=O)(=O)c2ccc(S(N)(=O)=O)s2)c1 | 3 mg/kg | 2.3 | –
CSc1ccc(Sc2ccc(S(N)(=O)=O)s2)cc1 | 4 mg/kg | 1.75 | –
CC(=O)Nc1ccc(Sc2cc(Cl)c(S(N)(=O)=O)s2)cc1 | 5 mg/kg | 1.4 | –
NS(=O)(=O)c1ccc([S+]([O-])c2ccc(F)cc2)s1 (centres undefined) | 3 mg/kg | 2 | –
NS(=O)(=O)c1cc(Cl)c([S+]([O-])c2ccccc2)s1 (centres undefined) | > 6 mg/kg | < 1.3 | –
Cc1ccc(Sc2ccc(S(N)(=O)=O)s2)cc1 | > 40 mg/kg | < 0.2 | –
NS(=O)(=O)c1ccc(S(=O)(=O)c2ccc(F)cc2)s1 | 2 mg/kg | 4 | pKa [3]: 8.29; Concentration [4]: 9 nM
CC(=O)Nc1ccc(Sc2sc(S(N)(=O)=O)cc2Cl)cc1 | – | – | ED50 (Mus musculus [5]): inactive
COC1CCN(S(=O)(=O)c2ccc(S(N)(=O)=O)c(Cl)c2)CC1 | – | – | Concentration [4]: 190 nM
NS(=O)(=O)c1ccc(S(=O)(=O)c2ccc(Cl)cc2)s1 | 3 mg/kg | 2.3 | –
NS(=O)(=O)c1ccc(Sc2ccc(F)cc2)s1 | 7 mg/kg | 1 | –
NS(=O)(=O)c1cc(Cl)c(S(=O)(=O)c2ccccc2)s1 | 3 mg/kg | 2.3 | –
CS(=O)(=O)c1ccc(S(=O)(=O)c2ccc(S(N)(=O)=O)s2)cc1 | 4 mg/kg | 1.75 | –
CC(C)C(=O)Nc1ccc(S(=O)(=O)c2ccc(S(N)(=O)=O)s2)cc1 | 4 mg/kg | 2 | –
Nc1ccc(Sc2ccc(S(N)(=O)=O)s2)cc1 | 7 mg/kg | 1 | –
CC(=O)Nc1ccc(Sc2ccc(S(N)(=O)=O)s2)cc1 | 9 mg/kg | 1.1 | –
Cc1cc(S(N)(=O)=O)sc1S(=O)(=O)c1ccccc1 | 3 mg/kg | 2.7 | –

Compound | ED50 (Mus musculus [1]) | Ratio [2] | other results
CC(C)(C)c1ccc(S(=O)(=O)c2ccc(S(N)(=O)=O)s2)cc1 | – | – | ED50 (Mus musculus [5]): inactive
Cc1ccccc1S(=O)(=O)c1ccc(S(N)(=O)=O)s1 | 6 mg/kg | 1.2 | –
CC(=O)Nc1ccc(S(=O)(=O)c2sc(S(N)(=O)=O)cc2Cl)cc1 | 6 mg/kg | 1.3 | –
CC(=O)Nc1nnc(S(N)(=O)=O)s1 [ACETAZOLAMIDE] | 36 mg/kg | – | Concentration [4]: 20 nM
NS(=O)(=O)c1ccc(S(=O)(=O)c2ccc(Br)cc2)s1 | 4 mg/kg | 1.75 | –
NS(=O)(=O)c1cc(Cl)c(Sc2ccccc2)s1 | – | – | ED50 (Mus musculus [5]): inactive
CC(=O)Nc1ccc(S(=O)(=O)c2ccc(S(N)(=O)=O)s2)cc1 | 2 mg/kg | 4 | –
Cc1ccc(S(=O)(=O)c2ccc(S(N)(=O)=O)s2)cc1 | 8 mg/kg | 0.8 | –
NS(=O)(=O)c1ccc(S(=O)(=O)c2cccc(F)c2)s1 | 2 mg/kg | 3.5 | –
NS(=O)(=O)c1ccc(S(=O)(=O)c2ccccc2)s1 | 2 mg/kg | 3.5 | –
NS(=O)(=O)c1ccc([S+]([O-])c2ccc(Br)cc2)s1 (centres undefined) | 5 mg/kg | 1.4 | –
NS(=O)(=O)c1ccc(S(=O)(=O)c2ccc(O)cc2)s1 | – | – | ED50 (Mus musculus [5]): inactive
COc1ccc(S(=O)(=O)c2ccc(S(N)(=O)=O)s2)cc1 | 6 mg/kg | 1 | –
NS(=O)(=O)c1ccc(Sc2cccc(Cl)c2)s1 | > 6 mg/kg | < 1.2 | –
NS(=O)(=O)c1ccc([S+]([O-])c2ccccc2)s1 (centres undefined) | 2 mg/kg | 3.5 | –
NS(=O)(=O)c1ccc([S+]([O-])c2cccc(F)c2)s1 (centres undefined) | 2.5 mg/kg | 3.2 | –
CS(=O)(=O)c1ccc(Sc2ccc(S(N)(=O)=O)s2)cc1 | 5 mg/kg | 1.4 | –
Cc1ccccc1Sc1ccc(S(N)(=O)=O)s1 | > 16 mg/kg | < 0.5 | –
NS(=O)(=O)c1ccc(Sc2ccc3ccccc3c2)s1 | – | – | ED50 (Mus musculus [5]): inactive
CC(C)(C)c1ccc(Sc2ccc(S(N)(=O)=O)s2)cc1 | – | – | ED50 (Mus musculus [5]): inactive
Nc1ccc(S(=O)(=O)c2ccc(S(N)(=O)=O)s2)cc1 | 2 mg/kg | 3.5 | –

Compound | ED50 (Mus musculus [1]) | Ratio [2] | other results
NS(=O)(=O)c1ccc([S+]([O-])c2cccc(Cl)c2)s1 (centres undefined) | 4 mg/kg | 1.75 | –
NS(=O)(=O)c1cc(Br)c(S(=O)(=O)c2ccccc2)s1 | 3 mg/kg | 2.3 | pKa [3]: 7.98; Concentration [4]: 4.2 nM
COc1ccc(Sc2ccc(S(N)(=O)=O)s2)cc1 | > 40 mg/kg | < 0.2 | –
CC(C)C(=O)Nc1ccc(Sc2ccc(S(N)(=O)=O)s2)cc1 | – | – | ED50 (Mus musculus [5]): inactive
NS(=O)(=O)c1ccc(Sc2ccc(O)cc2)s1 | – | – | ED50 (Mus musculus [5]): inactive
NS(=O)(=O)c1sc(S(=O)(=O)c2ccccc2)cc1Cl | 33 mg/kg | 0.2 | –
CN(C)S(=O)(=O)c1ccc(Sc2ccc(S(N)(=O)=O)s2)cc1 | > 6 mg/kg | < 1.3 | –
NS(=O)(=O)c1ccc(Sc2ccccc2)s1 | 19 mg/kg | 0.3 | –
NS(=O)(=O)c1ccc(S(=O)(=O)c2cccc(C(F)(F)F)c2)s1 | 5 mg/kg | 1.6 | –
NS(=O)(=O)c1sc(Sc2ccccc2)cc1Cl | – | – | ED50 (Mus musculus [5]): inactive
NS(=O)(=O)c1ccc(S(=O)(=O)c2ccccc2)cc1 | 10 mg/kg | 0.9 | pKa [3]: 9.1; Concentration [4]: 64 nM
NS(=O)(=O)c1cc(Br)c(Sc2ccccc2)s1 | – | – | ED50 (Mus musculus [5]): inactive
NS(=O)(=O)c1ccc([S+]([O-])c2ccc(Cl)cc2)s1 (centres undefined) | 2 mg/kg | 3.5 | pKa [3]: 8.57; Concentration [4]: 26 nM
CC(=O)Nc1ccc([S+]([O-])c2ccc(S(N)(=O)=O)s2)cc1 (centres undefined) | 4 mg/kg | 1.5 | –
COc1ccc([S+]([O-])c2ccc(S(N)(=O)=O)s2)cc1 (centres undefined) | > 6 mg/kg | < 1.3 | –
NS(=O)(=O)c1ccc(Sc2ccc(Br)cc2)s1 | > 6 mg/kg | < 1.2 | –
NS(=O)(=O)c1ccc(Sc2cccc(C(F)(F)F)c2)s1 | 6 mg/kg | 1.3 | –
NS(=O)(=O)c1ccc(Sc2ccc(Cl)cc2)s1 | 3 mg/kg | 2 | Concentration [4]: 3 nM; pKa [6]: 9.19
CN(C)S(=O)(=O)c1ccc(S(=O)(=O)c2ccc(S(N)(=O)=O)s2)cc1 | – | – | ED50 (Mus musculus [5]): inactive
NS(=O)(=O)c1ccc(S(=O)(=O)c2ccc3ccccc3c2)s1 | 8 mg/kg | 0.75 | –
CS(=O)(=O)c1ccc([S+]([O-])c2ccc(S(N)(=O)=O)s2)cc1 (centres undefined) | > 16 mg/kg | < 0.4 | –
